According to the EternaBench riboswitch data:

Test system: MS2 coat protein
Test: apparent Kd, MS2 coat protein; higher = weaker binding; RNA-MaP array; FMN 200 µM where present
Method in brief: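 SNAP-549-labelled MS2 coat protein, doubled from 0.7 or 1.5 nM to 3 µM, was titrated over designs transcribed by stalled E. coli RNA polymerase on Illumina sequencing-chip clusters. Titrations were run without and then with constant ligand in 100 mM Tris-HCl pH 7.5, 80 mM KCl, 4 mM MgCl2, BSA, DTT, yeast tRNA and Tween-20. The apparent Kd is the median of filtered per-cluster fits to green signal normalised to red-channel RNA signal and control-cluster median Fmax.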

[1] = designed as: ON switch for flavin mononucleotide, no ligand
[2] = ligand present: flavin mononucleotide, designed as: ON switch for flavin mononucleotide
[3] = designed as: OFF switch for flavin mononucleotide, no ligand
[4] = ligand present: flavin mononucleotide, designed as: OFF switch for flavin mononucleotide

Sequence | apparent Kd [1] | apparent Kd [2] | apparent Kd [3] | apparent Kd [4]
CUGGAAGUCGUAGGAUAUGGUGAUGUACAUGAGGAUCACCCAUGUCCGUCUUCUCUCACAAGAUGCCAGAAGGACGACUUCCGG | 625 nM | 101 nM |  | 
UUGGACGUCGUAGGAUAUGAAGGAUAUUCCUACAUGAGGAUCACCCAUGUUGACAUGGAAGAAGGACAGAAGGACGAUGUCCAU | 11.3 nM | 5.16 nM |  | 
UAAAUGUGAGGAUAUUCGUUGAACUCGGAGACGAGUUUAACGGAGAAGGCACAUGAGGAUCACCCAUGUUCCUU |  |  | 20.4 nM | 211 nM
CGCUACUACCAGAAGGACAUGAGGAUCACCCAUGUAGGAUAUGGGUUACACGUUCCUGUGAAUUGUAACGACGCUACGUAUGCG | 203 nM | 13.4 nM |  | 
AAUUAACAUGAGGAUCACCCAUGUGAGGAUAUGGUAUUAUUUGGACAGUUAUGAUAUACCAGAAGGCACAUAUA |  |  | 63.4 nM | 108 nM
CAGUACUGAGGAUAUACAUGAGGAUCACCCAUGUGCUUUAGCUAGGAUACUAGCACUAGUAGAAGGCAGUACUG |  |  | 13.9 nM | 23.6 nM
UUCCCAGCGGGAGGAUAUGGUGCCUUAUUGGUGCUAGAAGGUCCAACAUGAGGAUCACCCAUGUGGGAGUGGUCUAAUGACCUC | 212 nM | 144 nM |  | 
AAAUAAAGGAUUAAGGAUAUAUCACAUGAAACAUGAGGAUCACCCAUGUAAUAAUAUAAAGGGUGAUAGAAGGUAGUUUAUAAAUA | 415 nM | 440 nM |  | 
AAACCACAUGAGGAUCACCCAUGUCAAGAGAGACUAGGAUAUCUGAAUUAAUUAAAUUAAGGAGAAGGAGUGAAAA | 121 nM | 64.8 nM |  | 
AGCGAACAGGCUAACAUGAGGAUCACCCAUGUGGACUCAUGGUAGGAUAUCGGGAAGGAGGAAACCGAGAAGGGCCGGUGAGCU | 254 nM | 62.8 nM |  | 
ACUGUCCGAGAGAAGGGAACAUGAGGAUCACCCAUGUUACCUCACCUGGUGACGGAACUCCAAGUUCAGGAUAUCUCGGGCGGC |  |  | 5.14 nM | 7.59 nM
UUAUAAAGUGUGAGGAUAUGCUGGUCCUUAGAUCAGCAGAAGGCACAUGAGGAUCACCCAUGUAAUAUAUUUUU |  |  | 38.4 nM | 185 nM
GAUCCGUCCUAGAAGGCCAUUCAACAUGAGGAUCACCCAUGUGCGAACUGGAGGAUAUAGGUGGGAUAGGCCUAGGGCCCGGUC | 9.38 nM | 6.12 nM |  | 
UCGAAACAGACAGGAUAUGCAGGGAGGUGCCGGUACAUGAGGAUCACCCAUGUAGAAGGGUCUCGAGUUGAACUUCAGUCAAAG |  |  | 9.61 nM | 19.5 nM
CAUGAGGUAGGAUAUACGAUAAUAUAGGGUAGAUAUAUAACACAUGAGGAUCACCCAUGUAGAAGGACCAGUAG |  |  | 31.2 nM | 57.2 nM
ACAGGCUUCGAGAAGGACAUGAGGAUCACCCAUGUGCGUGUGAAGCAGCCGUGAGGCUGCAUCAUGUAGGAUAUCGGAGUCUGU |  |  | 63.8 nM | 374 nM
AAGAAACAUGAGGAUCACCCAUGUGAGGAUAUGAAAAAGAAAAGAAAAGAAAGAAGAAUCAGAAGGCACAAAGG |  |  | 30.8 nM | 45.1 nM
GUGGUCUGACAUGAGGAUCACCCAUGUGGAAUAAAUACGGGUUAGGAUAUCUUGAGGAUCACCCAAGAGAAGGGAUCGAUUGUU | 52.8 nM | 45 nM |  | 
UUCCUCGUUGUGAGGAUAUCGUCCUCUUUUUGUUACGAGAAGGCACAUGAGGAUCACCCAUGUUUCUUGAUGUU |  |  | 16.7 nM | 42.3 nM
UCCUAACAUGAGGAUCACCCAUGUGAGGAUAUGAUACUAUGUACUUCGGUACAUAGUAUCAGAAGGCACAUCCU |  |  | 19.1 nM | 26 nM
AUACUCAUGUAAGGAUAUGCAGCCGAAACGGCUGCAGAAGGUACUAUAAUACAUGAGGAUCACCCAUGUCAAAAUAAAAUAGUC | 63.5 nM | 22.9 nM |  | 
GUUAUUUAUGUAGGAUAUGCGAGGCGAGCCUAAGCAGAAGGACAUGAGGAUCACCCAUGUAUUGCGGUCUGCGUUCAGAUCGCU |  |  | 32.4 nM | 150 nM
ACCUAUGAGGAGGAUAUACGGUGCGAAAGGACGGUAGAAGGCUUCACAUGAGGAUCACCCAUGUCGAUAAGCGA |  |  | 21.2 nM | 22.5 nM
CAUUCGUGUCUAGGAUAUGAGUGACAAGCGCGAGAUUUUCUCGCCGCUAGCUCAGAAGGAGACAUGAGGAUCACCCAUGUAAGG |  |  | 60.1 nM | 11.8 nM
GGGAGUGGAGGGAAUAACAUGAGGAUCACCCAUGUAUGGGAGAGAAGGCAGGUCGGAGGGCGAUCUGAGGAUAUUUAGACUCCU | 12.5 nM | 10.3 nM |  | 
ACAAGGCAUGUAGGAUAUCCAUUGCGUCGCGAUGGAGAAGGGCAACACACAUGAGGAUCACCCAUGUGGUCACCCAUGUCGUGU |  |  | 55.8 nM | 68.8 nM
UUACAUACAAAGGUACAUGAGGAUCACCCAUGUUUGUUGGGAAGAAGGGUAACAAUACUACACAUACAGGAUAUUUCACAAACA | 49 nM | 35.4 nM |  | 
GUCAGCUCGUGAGGAUAUACAACACUGCUUCGGCAGUGUAUUAAUAUCACAUGAGGAUCACCCAUGUAGAAGGCACGAGCUGAU |  |  | 5.07 nM | 5.81 nM

Sequence | apparent Kd [1] | apparent Kd [2] | apparent Kd [3] | apparent Kd [4]
GGGUGGCGUAGAGGAUAUGUGUUACAUGAGGAUCACCCAUGUGCAUAUGAUGUUCGUGUGUAUGCAUAGAAGGCUACGUCGCUA | 222 nM | 125 nM |  | 
CGGCCGGAUCGAGGAUAUAAGUCUAGGACAUGAGGAUCACCCAUGUAUGUCUUAGAAGGCGAUCCGGCCAGCCUGUUACAGGCA | 32.9 nM | 6.18 nM |  | 
AUCAGCUCGUCAGGAUAUACGUCACUGCGUCAGCAGUGUGGUAAGAUCACAUGAGGAUCACCCAUGUAGAAGGGACGAGCUGGU |  |  | 14.4 nM | 239 nM
AACCCUGCCUAGGAUAUACAAAAGUCACAGCUGGUAGAAGGAGGCACAUGAGGAUCACCCAUGUCACCUCGCUU |  |  | 13.4 nM | 13.7 nM
UUACUAUUGCAGAAGGCGCAAUAAUAUAUAAAGUGAGGAUAUGCAACAUGAGGAUCACCCAUGUUUCACCCAUAUGAGGAUCAC |  |  | 6.93 nM | 7.32 nM
UUGAGGUAAGGAUAUAUUAGGAGCGAAGUUACUUGUUUUUUAUAGAAGGUACAUGAGGAUCACCCAUGUGAAUA |  |  | 27.7 nM | 23.4 nM
ACAUGAGGAUCACCCAUGUAUUCAUAGGAUAUACAACAUGAGUUUCAUUCAUGUAAACAUGUAUUGUAGAAGGAUGUUACAUGU |  |  | 13.6 nM | 15 nM
ACUAUACGAGGAUAUACUGUCGGGCCUCGGACAUAAAUAAGACAUGAGGAUCACCCAUGUAGAAGGCGUUUACU |  |  | 25.6 nM | 46 nM
UUUAUUUAGGCAGGAUAUACAUGUAUAUAUAAUUUUUUAUAUAUUAUUACAUGAGGAUCACCCAUGUAGAAGGGCCUUAUUAUA |  |  | 41.9 nM | 54.7 nM
CGUGUACGAGGAUAUAGAUUGAAUGACAUGAGGAUCACCCAUGUGAUCGAUCUAUUUGAUUUAGAAGGUGUACAUG |  |  | 14 nM | 16.9 nM
GGAUUUUACUAGUUUUCUAAACAUGAGGAUCACCCAUGUUUUUAGGAUAUCAGCGUGAAACACGCUGAGAAGGAAGAACAAUCC |  |  | 15.7 nM | 18.2 nM
UGUAUGGACAGAGGAUAUACAGAUAGGAUCUACUAUCAAACAGUCCUUACAUGAGGAUCACCCAUGUAGAAGGCUGUCCAUACU |  |  | 19.4 nM | 85.8 nM
AUCUCGUCAGGAUAUUGGAUUUGGAUUGAAAGGUUUAGGUUUAAGAAGGGACAUGAGGAUCACCCAUGUCUGGU |  |  | 21.8 nM | 21.5 nM
GUCCUCUCUGAGGAUAUUAUCUGGUUCGAUUGAUAAGAAGGCAGUACAUGAGGAUCACCCAUGUGGGUCGUCUG |  |  | 31 nM | 83.7 nM
GUCCUUUCUGAGGAUAUUAUCUUUUUCGAUUGAUAAGAAGGCAGUACAUGAGGAUCACCCAUGUGGGUUGUCUG |  |  | 31 nM | 131 nM
UUGGCGACGUAGAAGGGUGACAUGAGGAUCACCCAUGUGCCGAUAUUUCUCGAAAUAUGUCGGCCACAGGAUAUACGUGCCAUC | 38.2 nM | 91.8 nM |  | 
UCCACUGCUGAGAAGGGAUACGUGUGGUUCGCAUCAGGAUAUCGAUACAGUGCAGCAUGAGGACAUGAGGAUCACCCAUGUAUC | 43 nM | 16.5 nM |  | 
GCGUAAUAGAUCCUAUUUAUCUACAUGAGGAUCACCCAUGUGCAGGAUAUGCUAUAAUUUAAUAAGCAGAAGGGCAAUUUCCGC |  |  | 73.3 nM | 159 nM
UGUCGGAGCCGAGGAUAUUACAUGAGGAUCACCCAUGUAUGAACCAAUAGCUGGAAACAGCAAUGUAAGAAGGCUGCUCCGACA |  |  | 5.08 nM | 15.7 nM
GCCGUGAUAGCAGGAUAUGCUCCGGUUGCUCAUACAUGAGGAUCACCCAUGUCACGUGCGGUGGUGCAGAAGGGUUGAAGCGAA | 748 nM | 219 nM |  | 
AGAAUUGUAGGAUAUACAUGAGGAUCACCCAUGUGGGAGGUGGAGCAUACAAGACGAGGUAGAAGGACAACGAC |  |  | 92.3 nM | 91.9 nM
AGUCAGACAGGAUAUACGUGAGUGGAAAAAGUAUGUCCACUACAUGAGGAUCACCCAUGUAGAAGGGUCUGACA |  |  | 17.7 nM | 14.7 nM
ACUAGAUGAGGAUAUGCAUAUUUUCGUGUUCUUCUAGGUUAACAUGAGGAUCACCCAUGUAGAAGGCGUCUAUA |  |  | 19.7 nM | 35 nM
AGCUGGUGACAGCAUCGAGCUAAACAUGAGGAUCACCCAUGUAGAAGGCUGUACGGUUACCGUACAGAGGAUAUACAUAGCUCG |  |  | 6.11 nM | 6.3 nM
GCCAUCAUAUGAGGAUAUGACACCGAAACGGUGUCAGAAGGCAUGUCGAUAGACAUGAGGAUCACCCAUGUAUUAAUGAUGGCA | 1090 nM | 95.1 nM |  | 
UUGAAUUGAAACAUGAGGAUCACCCAUGUGUCAUAAUUGACAUAGGAUAUGUUUAUACUUUUAAAACAGAAGGAUGACGAUACU | 14.1 nM | 9.68 nM |  | 
ACAUGAGGAUCACCCAUGUUAUCCGGGACUUCAAUUGUUUCUAGAAGGCUGUUUGCUUGUUAGUCAGAGGAUAUAGAAUCAAAU |  |  | 10.2 nM | 10.1 nM
